Assay results as given in ChEMBL document CHEMBL5058577, “EUbOPEN Chemogenomics Library 2 (Multiplex)” (2022).

System: Fibroblast
Assay: Multiplex assay against human fibroblast
Format: toxicity, cell-based
Procedure, shortened: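 Cells were classed with CellPathfinder machine-learning gating, first as Hoechst high-intensity objects or normal cells, then (normal cells) as healthy, pyknosed or fragmented nuclei, and finally (pyknosed cells) as mitotic or apoptotic. Staining of live cells at seeding used Hoechst33342, BioTracker Green Microtubule Cytoskeleton Dye, MitoTracker Red and Annexin V Alexa Fluor 680, with imaging on a CQ1 microscope at 37°C and 5% CO2 after compound addition. Tubulin, mitochondrial-mass and membrane-permeability phenotypes are per cents of healthy-nucleus cells.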

[1] = 12 h, 1 µM, compound concentration 1 uM, replicate 1
[2] = 12 h, 1 µM, compound concentration 1 uM, replicate 2
[3] = 12 h, 10 µM, compound concentration 10 uM, replicate 1
[4] = 12 h, 10 µM, compound concentration 10 uM, replicate 2
[5] = 24 h, 1 µM, compound concentration 1 uM, replicate 1
[6] = 24 h, 1 µM, compound concentration 1 uM, replicate 2
[7] = 24 h, 10 µM, compound concentration 10 uM, replicate 1
[8] = 24 h, 10 µM, compound concentration 10 uM, replicate 2
[9] = 48 h, 1 µM, compound concentration 1 uM, replicate 1
[10] = 48 h, 1 µM, compound concentration 1 uM, replicate 2
[11] = 48 h, 10 µM, compound concentration 10 uM, replicate 1
[12] = 48 h, 10 µM, compound concentration 10 uM, replicate 2

## O=C(Nc1cc(-c2ccccc2)nn1-c1ccccc1F)c1ccc([N+](=O)[O-])cc1
[1]
  Population Apoptotic (%): 28%
  Population Fragmented Nuclei (%): 17%
  Population Healthy Nuclei (%): 71%
  Population Hoechst High Intensity Objects (%): 2%
  Population Membrane Permeable-Phenotype (%): 1%
  Population Mitochondria Different-Phenotype (%): 1%
  Population Mitotic Cells (%): 71%
  Population Normal (%): 97%
  Population Pyknosed Nuclei (%): 10%
  Population Tubulin-Different-Phenotype (%): 22%
  Total Cell Count: 138
[2]
  Population Apoptotic (%): 32%
  Population Fragmented Nuclei (%): 19%
  Population Healthy Nuclei (%): 55%
  Population Hoechst High Intensity Objects (%): 8%
  Population Membrane Permeable-Phenotype (%): 4%
  Population Mitochondria Different-Phenotype (%): 9%
  Population Mitotic Cells (%): 67%
  Population Normal (%): 91%
  Population Pyknosed Nuclei (%): 25%
  Population Tubulin-Different-Phenotype (%): 53%
  Total Cell Count: 160
[3]
  Population Apoptotic (%): 28%
  Population Fragmented Nuclei (%): 10%
  Population Healthy Nuclei (%): 66%
  Population Hoechst High Intensity Objects (%): 2%
  Population Membrane Permeable-Phenotype (%): 1%
  Population Mitochondria Different-Phenotype (%): 4%
  Population Mitotic Cells (%): 71%
  Population Normal (%): 97%
  Population Pyknosed Nuclei (%): 22%
  Population Tubulin-Different-Phenotype (%): 48%
  Total Cell Count: 170
[4]
  Population Apoptotic (%): 45%
  Population Fragmented Nuclei (%): 25%
  Population Healthy Nuclei (%): 47%
  Population Hoechst High Intensity Objects (%): 6%
  Population Membrane Permeable-Phenotype (%): 6%
  Population Mitochondria Different-Phenotype (%): 3%
  Population Mitotic Cells (%): 54%
  Population Normal (%): 93%
  Population Pyknosed Nuclei (%): 26%
  Population Tubulin-Different-Phenotype (%): 77%
  Total Cell Count: 149
[5]
  Population Apoptotic (%): 53%
  Population Fragmented Nuclei (%): 16%
  Population Healthy Nuclei (%): 74%
  Population Hoechst High Intensity Objects (%): 2%
  Population Membrane Permeable-Phenotype (%): 0%
  Population Mitochondria Different-Phenotype (%): 0%
  Population Mitotic Cells (%): 46%
  Population Normal (%): 97%
  Population Pyknosed Nuclei (%): 9%
  Population Tubulin-Different-Phenotype (%): 18%
  Total Cell Count: 135
[6]
  Population Apoptotic (%): 50%
  Population Fragmented Nuclei (%): 25%
  Population Healthy Nuclei (%): 53%
  Population Hoechst High Intensity Objects (%): 7%
  Population Membrane Permeable-Phenotype (%): 6%
  Population Mitochondria Different-Phenotype (%): 2%
  Population Mitotic Cells (%): 50%
  Population Normal (%): 92%
  Population Pyknosed Nuclei (%): 20%
  Population Tubulin-Different-Phenotype (%): 52%
  Total Cell Count: 156
[7]
  Population Apoptotic (%): 26%
  Population Fragmented Nuclei (%): 7%
  Population Healthy Nuclei (%): 76%
  Population Hoechst High Intensity Objects (%): 4%
  Population Membrane Permeable-Phenotype (%): 1%
  Population Mitochondria Different-Phenotype (%): 7%
  Population Mitotic Cells (%): 73%
  Population Normal (%): 95%
  Population Pyknosed Nuclei (%): 16%
  Population Tubulin-Different-Phenotype (%): 49%
  Total Cell Count: 163
[8]
  Population Apoptotic (%): 28%
  Population Fragmented Nuclei (%): 28%
  Population Healthy Nuclei (%): 53%
  Population Hoechst High Intensity Objects (%): 6%
  Population Membrane Permeable-Phenotype (%): 9%
  Population Mitochondria Different-Phenotype (%): 1%
  Population Mitotic Cells (%): 72%
  Population Normal (%): 93%
  Population Pyknosed Nuclei (%): 18%
  Population Tubulin-Different-Phenotype (%): 69%
  Total Cell Count: 147
[9]
  Population Apoptotic (%): 54%
  Population Fragmented Nuclei (%): 23%
  Population Healthy Nuclei (%): 67%
  Population Hoechst High Intensity Objects (%): 7%
  Population Membrane Permeable-Phenotype (%): 1%
  Population Mitochondria Different-Phenotype (%): 0%
  Population Mitotic Cells (%): 45%
  Population Normal (%): 92%
  Population Pyknosed Nuclei (%): 8%
  Population Tubulin-Different-Phenotype (%): 18%
  Total Cell Count: 145
[10]
  Population Apoptotic (%): 55%
  Population Fragmented Nuclei (%): 30%
  Population Healthy Nuclei (%): 53%
  Population Membrane Permeable-Phenotype (%): 5%
  Population Mitochondria Different-Phenotype (%): 4%
  Population Mitotic Cells (%): 44%
  Population Pyknosed Nuclei (%): 15%
  Population Tubulin-Different-Phenotype (%): 54%
  Total Cell Count: 183
[11]
  Population Apoptotic (%): 66%
  Population Fragmented Nuclei (%): 16%
  Population Healthy Nuclei (%): 70%
  Population Hoechst High Intensity Objects (%): 7%
  Population Membrane Permeable-Phenotype (%): 3%
  Population Mitochondria Different-Phenotype (%): 3%
  Population Mitotic Cells (%): 33%
  Population Normal (%): 92%
  Population Pyknosed Nuclei (%): 12%
  Population Tubulin-Different-Phenotype (%): 55%
  Total Cell Count: 160
[12]
  Population Apoptotic (%): 52%
  Population Fragmented Nuclei (%): 31%
  Population Healthy Nuclei (%): 54%
  Population Hoechst High Intensity Objects (%): 5%
  Population Membrane Permeable-Phenotype (%): 6%
  Population Mitotic Cells (%): 47%
  Population Normal (%): 94%
  Population Pyknosed Nuclei (%): 14%
  Population Tubulin-Different-Phenotype (%): 66%
  Total Cell Count: 153

## O=C(O)CCC/C=C\CC1C(O)CC(O)C1/C=C/C(O)COc1cccc(Cl)c1 (stereo not drawn) [CLOPROSTENOL]
[1]
  Population Apoptotic (%): 41%
  Population Fragmented Nuclei (%): 15%
  Population Healthy Nuclei (%): 68%
  Population Hoechst High Intensity Objects (%): 0%
  Population Membrane Permeable-Phenotype (%): 0%
  Population Mitochondria Different-Phenotype (%): 2%
  Population Mitotic Cells (%): 58%
  Population Normal (%): 100%
  Population Pyknosed Nuclei (%): 15%
  Population Tubulin-Different-Phenotype (%): 22%
  Total Cell Count: 153
[2]
  Population Apoptotic (%): 20%
  Population Fragmented Nuclei (%): 22%
  Population Healthy Nuclei (%): 52%
  Population Hoechst High Intensity Objects (%): 2%
  Population Membrane Permeable-Phenotype (%): 8%
  Population Mitotic Cells (%): 80%
  Population Normal (%): 97%
  Population Pyknosed Nuclei (%): 25%
  Population Tubulin-Different-Phenotype (%): 52%
  Total Cell Count: 141
[3]
  Population Apoptotic (%): 38%
  Population Fragmented Nuclei (%): 23%
  Population Healthy Nuclei (%): 58%
  Population Hoechst High Intensity Objects (%): 12%
  Population Membrane Permeable-Phenotype (%): 0%
  Population Mitochondria Different-Phenotype (%): 4%
  Population Mitotic Cells (%): 61%
  Population Normal (%): 87%
  Population Pyknosed Nuclei (%): 18%
  Population Tubulin-Different-Phenotype (%): 31%
  Total Cell Count: 212
[4]
  Population Apoptotic (%): 23%
  Population Healthy Nuclei (%): 43%
  Population Hoechst High Intensity Objects (%): 4%
  Population Membrane Permeable-Phenotype (%): 11%
  Population Mitochondria Different-Phenotype (%): 9%
  Population Mitotic Cells (%): 76%
  Population Normal (%): 95%
  Population Pyknosed Nuclei (%): 34%
  Population Tubulin-Different-Phenotype (%): 53%
  Total Cell Count: 105
[5]
  Population Apoptotic (%): 41%
  Population Fragmented Nuclei (%): 19%
  Population Healthy Nuclei (%): 62%
  Population Hoechst High Intensity Objects (%): 0%
  Population Membrane Permeable-Phenotype (%): 1%
  Population Mitochondria Different-Phenotype (%): 3%
  Population Mitotic Cells (%): 58%
  Population Normal (%): 99%
  Population Pyknosed Nuclei (%): 18%
  Population Tubulin-Different-Phenotype (%): 26%
  Total Cell Count: 161
[6]
  Population Apoptotic (%): 18%
  Population Fragmented Nuclei (%): 27%
  Population Healthy Nuclei (%): 49%
  Population Hoechst High Intensity Objects (%): 3%
  Population Membrane Permeable-Phenotype (%): 7%
  Population Mitochondria Different-Phenotype (%): 5%
  Population Mitotic Cells (%): 81%
  Population Normal (%): 96%
  Population Pyknosed Nuclei (%): 23%
  Population Tubulin-Different-Phenotype (%): 53%
  Total Cell Count: 144
[7]
  Population Apoptotic (%): 41%
  Population Fragmented Nuclei (%): 24%
  Population Healthy Nuclei (%): 57%
  Population Hoechst High Intensity Objects (%): 12%
  Population Membrane Permeable-Phenotype (%): 2%
  Population Mitochondria Different-Phenotype (%): 3%
  Population Mitotic Cells (%): 58%
  Population Normal (%): 87%
  Population Pyknosed Nuclei (%): 18%
  Population Tubulin-Different-Phenotype (%): 24%
  Total Cell Count: 218
[8]
  Population Apoptotic (%): 59%
  Population Fragmented Nuclei (%): 28%
  Population Healthy Nuclei (%): 50%
  Population Hoechst High Intensity Objects (%): 3%
  Population Membrane Permeable-Phenotype (%): 7%
  Population Mitotic Cells (%): 40%
  Population Normal (%): 96%
  Population Pyknosed Nuclei (%): 21%
  Population Tubulin-Different-Phenotype (%): 57%
  Total Cell Count: 107
[9]
  Population Apoptotic (%): 65%
  Population Fragmented Nuclei (%): 21%
  Population Healthy Nuclei (%): 59%
  Population Hoechst High Intensity Objects (%): 2%
  Population Membrane Permeable-Phenotype (%): 2%
  Population Mitochondria Different-Phenotype (%): 2%
  Population Mitotic Cells (%): 34%
  Population Normal (%): 97%
  Population Pyknosed Nuclei (%): 19%
  Population Tubulin-Different-Phenotype (%): 25%
  Total Cell Count: 156
[10]
  Population Apoptotic (%): 36%
  Population Fragmented Nuclei (%): 37%
  Population Healthy Nuclei (%): 43%
  Population Hoechst High Intensity Objects (%): 3%
  Population Membrane Permeable-Phenotype (%): 12%
  Population Mitochondria Different-Phenotype (%): 10%
  Population Mitotic Cells (%): 64%
  Population Normal (%): 96%
  Population Pyknosed Nuclei (%): 18%
  Population Tubulin-Different-Phenotype (%): 63%
  Total Cell Count: 137
[11]
  Population Apoptotic (%): 46%
  Population Fragmented Nuclei (%): 25%
  Population Healthy Nuclei (%): 57%
  Population Hoechst High Intensity Objects (%): 13%
  Population Membrane Permeable-Phenotype (%): 0%
  Population Mitochondria Different-Phenotype (%): 2%
  Population Mitotic Cells (%): 53%
  Population Normal (%): 86%
  Population Pyknosed Nuclei (%): 16%
  Population Tubulin-Different-Phenotype (%): 30%
  Total Cell Count: 205
[12]
  Population Apoptotic (%): 55%
  Population Fragmented Nuclei (%): 41%
  Population Healthy Nuclei (%): 49%
  Population Hoechst High Intensity Objects (%): 8%
  Population Membrane Permeable-Phenotype (%): 4%
  Population Mitochondria Different-Phenotype (%): 4%
  Population Mitotic Cells (%): 44%
  Population Normal (%): 91%
  Population Pyknosed Nuclei (%): 9%
  Population Tubulin-Different-Phenotype (%): 61%
  Total Cell Count: 108
